Bioassay records from PubChem BioAssay.
In the library only some 1.9% were active in any assay of this set; here they are far more common.
RAD54 inh = RAD54 (human) branch migration inhibition; RAD54 Holliday junction branch migration, FAM/BHQ fluorescence; inhibition, % at 10.4 µM; Q92698; 360,000 compounds, 0.14% hits;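 active = mean normalized replicate activity at least 40 and at least half of replicates scoring 40 or more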;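 note: inhibitors cause a drop in the FAM fluorescence signal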
RAD52 anneal inh = blocks human RAD52 DNA annealing; AID 651710; 360,000 compounds, 0.46% hits; inhibition, % at 18.7 µM; P43351; recombinant RAD52 DNA annealing, FRET fluorescence;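 active = every replicate showing at least 50% inhibition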
Target sequence (P43351 whole entry, looked up): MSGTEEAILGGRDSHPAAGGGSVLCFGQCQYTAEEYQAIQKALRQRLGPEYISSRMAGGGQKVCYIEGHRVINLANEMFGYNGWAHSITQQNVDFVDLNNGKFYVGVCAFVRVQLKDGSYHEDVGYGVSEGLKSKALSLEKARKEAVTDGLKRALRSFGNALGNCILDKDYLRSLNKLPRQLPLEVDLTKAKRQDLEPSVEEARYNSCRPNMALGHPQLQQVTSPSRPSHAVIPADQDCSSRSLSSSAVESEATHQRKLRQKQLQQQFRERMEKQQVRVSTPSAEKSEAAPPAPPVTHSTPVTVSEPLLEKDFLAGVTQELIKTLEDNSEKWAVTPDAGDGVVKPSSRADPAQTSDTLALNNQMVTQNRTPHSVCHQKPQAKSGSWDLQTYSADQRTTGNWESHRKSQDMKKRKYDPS
PglD DTNB = inhibitors of Campylobacter jejuni PglD acetyltransferase; purified PglD enzyme, DTNB colorimetric CoA detection; inhibition, % at 12.5 µM; 360,000 compounds, 0.098% hits; AID 602405; in the data active = inhibition above about 16%, passing the limit was not always enough
rRNA inh HTS = inhibits bacterial ribosomal RNA function over humanized ribosomes | E. coli WT GFP vs humanized-ribosome RFP mutants, fluorescence, 24 h; stronger effect = lower value; DMSO median 0, no signal -100 | GFP signal change (wild-type ribosome), % (test concentration not listed) | 350,000 compounds, 1.6% hits;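 active = significant combined selectivity score with lowered wild-type GFP, culture density cut under 30%, mutant RFP and density less affected; inactive = any of these conditions unmet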
Cneo AK release = Cryptococcus neoformans lysis via adenylate kinase release; lysis activity, % at 15 µM; AID 651654; C. neoformans lysis, adenylate kinase release luminescence, 4 h; normalised: neutral wells 0, clomiphene wells 100; 360,000 compounds, 0.2% hits;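 active = mean lysis activity across replicates of at least 80%, whatever share of replicates individually reach that level; inactive = mean lysis activity below 80%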
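Test system: log-phase Cryptococcus neoformans yeast cells; Quantity: yeast cell density of 5 × 10^6 cells/mL; Buffer or medium: YPD; Doses: single compound concentration per well; Timing: 4 h at 37 °C static, read 1 h later; Measured by: AK luminescence; Read-out basis: lysis from increased AK signal; Control set: Clomiphene as positive control.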
Each line names hits and unclear results; the compound was inactive in the other large screens.

COc1ccc2nc(N(CCN(C)C)C(=O)c3ccc(C(=O)c4ccccc4)cc3)sc2c1	none
CO[C@H]1CN(C)C(=O)c2ccc(NC(C)=O)cc2OC[C@H](C)N(C(=O)c2ccccn2)C[C@@H]1C	none (no result: RAD54 inh, PglD DTNB, Cneo AK release)
CC(=O)n1cc(/C=N/NC(=O)c2ccccc2O)c2ccccc21	rRNA inh HTS -25
C[C@H]1CN([C@@H](C)CO)C(=O)c2cc(-c3ccccc3)cnc2O[C@@H]1CN(C)C(=O)c1ccccn1	Cneo AK release 105.2
COc1ccc2c3c(n(C)c2c1)[C@@H](CO)NCC31CCN(CC2CCCCC2)CC1	none (no result: RAD54 inh, RAD52 anneal inh, PglD DTNB, Cneo AK release)
COc1cc(C)c(NC(=S)Nc2ccc(Cl)c(Cl)c2)cc1OC	rRNA inh HTS -28 (no result: RAD54 inh, PglD DTNB, Cneo AK release)
COc1ccc(S(=O)(=O)NNC(=S)NCCc2ccccc2)c(OC)c1	rRNA inh HTS -25
Cc1ccc(-c2ccc3c(c2)O[C@@H](CN(C)Cc2ccc(F)cc2)[C@@H](C)CN([C@H](C)CO)S3(=O)=O)cc1	Cneo AK release 83
FC(F)(F)c1cccc(NC(=S)Nc2cccc(NC(=S)Nc3cccc(C(F)(F)F)c3)n2)c1	rRNA inh HTS -45.5
O=C(Cc1ccccc1)NNc1c2ccccc2nc2ccccc12	none (no result: RAD54 inh, PglD DTNB, Cneo AK release)
C[C@@H]1CN([C@@H](C)CO)S(=O)(=O)c2ccc(C3=CCCC3)cc2O[C@H]1CN(C)Cc1ccccc1F	none
Cc1noc(C)c1S(=O)(=O)Nc1ccc2c(c1)C(=O)N([C@H](C)CO)C[C@@H](C)[C@H](CN(C)S(=O)(=O)c1ccc(F)cc1)OCCCC[C@@H](C)O2	RAD52 anneal inh 59
CCNC(=O)C[C@H]1CC[C@@H]2[C@H](COC[C@@H](O)CN2C(=O)Nc2ccc3c(c2)OCO3)O1	none
C[C@@H]1CN([C@@H](C)CO)C(=O)c2cccc(NS(=O)(=O)c3ccc(Cl)cc3)c2O[C@@H]1CN(C)Cc1ccc(Cl)c(Cl)c1	none
COc1ccc2c3c(n(C)c2c1)[C@H](CO)NCC31CCN(Cc2cc(-c3ccccc3)on2)CC1	RAD52 anneal inh 67 (no result: RAD54 inh, PglD DTNB, Cneo AK release)
CC1(C)Cc2c(ccc3ccccc23)C2=C(C(=O)N3CCCC3)C(=O)C(=O)N21	rRNA inh HTS -26 (no result: RAD54 inh, PglD DTNB, Cneo AK release)
COc1ccc2c3c(n(C)c2c1)[C@H](CO)N(CC1CCOCC1)CC31CN(C(C)=O)C1	none (no result: RAD54 inh, RAD52 anneal inh, PglD DTNB, Cneo AK release)
O=C(c1cccc(F)c1)N1C[C@@H]2[C@H](c3ccccc31)[C@H](CO)N2Cc1cocn1	Cneo AK release 82
Cc1cc(C)n(-c2nc(SCCN3CCOCC3)c3c4c(sc3n2)CCCC4)n1	none
COc1ccc2c3c(n(C)c2c1)[C@H](CO)NCC31CN(Cc2ccc(F)cc2)C1	RAD52 anneal inh 62 (no result: RAD54 inh, PglD DTNB, Cneo AK release)
O=C(N/N=C/c1c[nH]c2ccccc12)c1cc(-c2ccccc2)n[nH]1	rRNA inh HTS -34
C[C@@H]1CCCCO[C@H](CN(C)C(=O)CCCN(C)C)[C@H](C)CN([C@@H](C)CO)C(=O)c2cc(NS(=O)(=O)c3cccs3)ccc2O1	none
COc1ccc2c3c([nH]c2c1)[C@H](CO)N(C(=O)C1CCOCC1)CC31CCN(Cc2cccc(F)c2)CC1	none (no result: RAD54 inh, RAD52 anneal inh, PglD DTNB, Cneo AK release)
CN1CCC(NC(=O)c2cc(-c3cccc(Br)c3)nc3ccccc23)CC1	rRNA inh HTS -23.2
COC(=O)c1scc(C#N)c1N/N=C(\C#N)S(=O)(=O)c1ccc(Cl)cc1	none
Cc1cccc(NC(=S)Nc2cccc(C(F)(F)F)c2)n1	none (no result: RAD52 anneal inh, rRNA inh HTS)
CC(=O)c1cccc(NC(=O)NCCc2ccc(Cl)cc2)c1	none
O=C(COc1ccccc1)Nc1nccs1	none
